Assay outcomes from PubChem.
Sampled rows, rich in hits. Any-hit rate of the full collection: about 1.5%.
Rev-erbA mod = modulators of Rev-erb alpha DNA binding, primary screen, biochemical, FITC-DNA, fluorescence polarization, uHTS; Rev-erbα–FITC-DNA binding, 90 min; activity, % at 10 µM; hit rate 0.79% among 370,000; AID 1259318, 2017;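 active means activity above about 14%, limit read from the data; passing the limit was not always enough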;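 further: 0% = DMSO wells with 35 nM protein and 100% = DMSO wells with 750 nM protein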
PG9 binder = binders of HIV-1 gp120 antibody PG9, primary screen, biochemical, TR-FRET | HIV-1 gp120 / PG9 antibody interaction | TR-FRET gp120-PG9 antibody binding | inhibition, % at 6.7 µM | hit rate 0.43% among 360,000 | AID 624416, 2012; in the data active means inhibition above about 8.5%
NR2E3 ag-1 = inhibitors of NR2E3-RetCOR corepressor binding, primary screen, NR2E3 agonist project, biochemical, TR-FRET, GST-NR2E3, biotin-RetCOR. inhibition of corepressor binding, % at 4.78 µM. 1536-well. hit rate 0.12% among 320,000. AID 2300, 2010. Photoreceptor-specific nuclear receptor (Homo sapiens), Q9Y5X4;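 active means percent inhibition above the cutoff of mean plus 3 SD of all tested compounds, set per screening campaign, cut at about 20% in these data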;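 further: 0% = DMSO wells and 100% = biotin wells as full block of FRET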
Target sequence (Q9Y5X4 whole entry, looked up): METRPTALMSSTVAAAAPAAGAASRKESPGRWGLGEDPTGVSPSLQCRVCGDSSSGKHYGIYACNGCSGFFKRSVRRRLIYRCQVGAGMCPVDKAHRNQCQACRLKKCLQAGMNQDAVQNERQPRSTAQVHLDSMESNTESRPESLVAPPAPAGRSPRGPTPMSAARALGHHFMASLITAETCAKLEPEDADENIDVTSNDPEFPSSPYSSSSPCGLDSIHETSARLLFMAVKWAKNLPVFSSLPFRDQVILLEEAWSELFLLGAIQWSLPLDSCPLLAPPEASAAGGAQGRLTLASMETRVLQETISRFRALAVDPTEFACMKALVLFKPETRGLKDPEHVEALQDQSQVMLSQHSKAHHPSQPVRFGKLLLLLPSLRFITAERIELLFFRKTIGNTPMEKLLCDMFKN
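Material: NR2E3–RetCOR corepressor complex / Incubation: Compound–protein incubation for 5 h at 4 °C / Dosing: compound at 4.8 µM, single dose / Detection: time-resolved FRET / Benchmarks: high control biotin, low control 0.6% DMSO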
NR2E3 ag-2 = NR2E3 agonists in two-hybrid cells, primary screen, cell-based, luminescence, CHO-S, Gal4-NCOR/VP16-NR2E3 | Photoreceptor-specific nuclear receptor (Homo sapiens), Q9Y5X4 | luciferase | hit rate 0.35% among 360,000 | AID 602229, 2012 | inhibition of corepressor binding, % at 3.98 µM;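 active means inhibition above the mean of all tested compounds plus 3 SD, cut at about 70% in these data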;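 further: 0% = DMSO with NR2E3 transfected cells and 100% = cells lacking NR2E3 construct; higher means lower luciferase signal from less NR2E3 corepressor binding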
NR2E3 agonist cf = NR2E3 agonists, confirmation, biochemical, TR-FRET | activation (reported as inhibition), % at 3.98 µM | cell-free NR2E3 corepressor release, 5 h | shares compounds with NR2E3 ag-1 | hit rate 39% among 360 | AID 2379, 2010; in the data active means activation above about 20%
PPARg-NCOR2 ctr = agonists of PPARg-NCOR2 corepressor interaction, counter-screen for NR2E3 agonist project, biochemical, TR-FRET. shares compounds with NR2E3 ag-1. TR-FRET PPARg-NCOR2 coregulator interaction. inhibition, % at 3.98 µM. hit rate 45% among 360. AID 504787, 2011; in the data active means inhibition above about 20%;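 further: 0% = DMSO vehicle and 100% = wells without protein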
PG9 binder conf = binders of anti-gp120 antibody PG9, confirmation, biochemical, TR-FRET. shares compounds with PG9 binder. TR-FRET PG9 antibody binding. inhibition, % at 6.7 µM. hit rate 90% among 1,500. AID 651571, 2012; in the data active means inhibition above about 9%
PGV04 counter = binders of control antibody PGV04, counter-screen for PG9 antibody binder project, biochemical, TR-FRET, distinct HIV envelope site. inhibition, % at 6.7 µM. AID 651604, 2012. TR-FRET PGV04 antibody-gp120 binding. hit rate 95% among 1,500. shares compounds with PG9 binder; in the data active means inhibition above about 9.5%
Rev-erbA confirm = modulators of Rev-erb alpha DNA binding, confirmation, biochemical, FITC-DNA, fluorescence polarization, single point. shares compounds with Rev-erbA mod. 90 min. activation, % at 25 µM. hit rate 61% among 3,000. AID 1259319, 2017;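 active means activation at or above a set limit, or at least 3 SD above the negative control mean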;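 further: 0% = 35 nM protein with DMSO and 100% = 750 nM protein high control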
RORg DNA counter = modulation of RORgamma DNA binding, dose response, counter-screen for Rev-erb alpha modulator project, biochemical, fluorescence polarization, FITC-DNA; shares compounds with Rev-erbA mod; purified RORgamma protein-FITC-DNA binding; IC50, µM; hit rate 8% among 910;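 active means Compounds whose fitted half-maximal concentration for disrupting protein-DNA binding is below 10 micromolar; the record names Rev-erb in its text, so the target is in doubt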
An asterisk follows results filed as active; . = no result shown.

SMILES	Rev-erbA mod	PG9 binder	NR2E3 ag-1	NR2E3 ag-2	NR2E3 agonist cf	PPARg-NCOR2 ctr	PG9 binder conf	PGV04 counter	Rev-erbA confirm	others
O=c1c2cc(O)c(O)cc2oc2cc(O)c(C3OC(CO)C(O)C(O)C3O)c(O)c12 (stereo not given)	-7	-8	29*	-21	20*	-5	.	.	.
CN(CCO)c1ccc2c(c1)Oc1ccccc1CN(Cc1cn(Cc3cccc(C(F)(F)F)c3)nn1)S2(=O)=O	-6	.	.	.	.	.	.	.	.
CCc1cc2cc(C(=O)Nc3ccc(F)cc3)sc2s1	78*	46*	30*	-6	4	-13	53*	60*	63*	RORg DNA counter=>40
O=C(O)c1cc(-c2cccs2)nc2ccc(Br)cc12	6	40*	41*	-35	41*	53*	54*	77*	.
Cc1ccccc1CNc1ncnc2cc(Cl)ccc12	239*	90*	79*	6	82*	82*	90*	96*	189*	RORg DNA counter=2.1*
CCN(CC)CCCN1C(=O)C(O)=C(C(=O)c2cc3ccccc3o2)C1c1ccccn1 (stereo not given)	-7	25*	22*	-7	24*	24*	55*	72*	.
O=C1C=C(O)c2cccc3cccc1c23	1	49*	23*	-26	11	19	39*	58*	.
COC(=O)c1cc2ccsc2n1CC(=O)Nc1cc(C)cc(C)c1	16	33*	36*	-11	19	20*	38*	48*	.
O=C(Cc1ccccc1[N+](=O)[O-])NC1CC2CCC1C2 (stereo not given)	1	3	-5	2	.	.	.	.	.
Cc1ccc(-n2c(=S)[nH]c3c(oc4ccccc43)c2=O)cc1C	-7	20*	43*	-26	35*	33*	11*	17*	.
COCCOC(=O)c1c(C)oc2ccc(OCc3cc(C(=O)OC)oc3C)cc12	0	-1	1	15	.	.	.	.	.
CC(COc1ccc(CC#N)cc1)CN1CCC(C(O)(c2ccccc2)c2ccccc2)CC1 (stereo not given)	11	.	.	.	.	.	.	.	.
Cc1ccccc1OCCC(=O)Nc1ccccc1C(=O)NC1CC1	0	2	-2	6	.	.	.	.	.
O=c1c2oc3ccccc3c2[nH]c(=S)n1-c1ccc(F)cc1	-6	10*	44*	8	32*	24*	12*	12*	.
CCOC(=O)c1c(NC(=O)COC(=O)c2ccc(NC(=O)CC#N)cc2)sc(C(=O)NC)c1C	2	0	-12	-6	.	.	.	.	.
CC(=O)N1CCc2cc(S(=O)(=O)Nc3ccc(C)cc3)ccc21	4	1	-2	-34	.	.	.	.	.
CC(c1c[nH]c2ccccc12)c1c[nH]c2ccc(Br)cc12 (stereo not given)	-3	.	.	.	.	.	.	.	.
CC(=O)Nc1ccc(NC(=O)C(C)OC(=O)/C(C#N)=C/c2ccc(N(C)C)cc2)cc1 (stereo not given)	18*	17*	34*	-46	30*	30*	20*	37*	14*
COCCCn1c(=O)/c(=C\c2ccccc2OC(F)F)s/c1=C(/C#N)C(N)=O	2	-2	-2	22	.	.	.	.	.
